These results are taken from ChEMBL document CHEMBL4118234, “Synthesis and biological evaluation of irreversible EGFR tyrosine kinase inhibitors containing pyrido[3,4-d]pyrimidine scaffold” (Bioorg Med Chem, 2018).

Usually IC50 stands for the concentration at which inhibition is half-maximal. The inhibition is the percentage by which the read-out fell short of the control. The low end stands for a response near the control, the high end for a response far below the control.

The structures appear in SMILES notation.

For data set [1], the system named is HCC827. As to the kind of experiment: Antiproliferative activity against human HCC827 cells harboring EGFR E746 to A750 deletion mutant after 72 hrs by MTT assay. The conditions noted are these: HCC827, 72 h. Format: functional, cell-based. The method, boiled down:
(§1)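 Cells were kept in RPMI-1640 with 10% heat-inactivated FBS, plus 1% of 100 mM sodium pyruvate for HCC827, at 37 °C and 5% CO2. They were seeded at 3000-5000 per well and pre-incubated 24 h. Final compound concentrations were 0.33, 1, 33, 100, 333, 1000, 3333, 10000 nM for 72 h. MTT was added for 4 h, formazan dissolved in DMSO, and OD read at 490 nm. Inhibition ratios were taken against control culture, and IC50 calculated from them. At least three experiments were run in triplicate.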
On the technique in general: Formazan colour is commonly taken as a measure of viable cells.

The subject of data set [2] is HCC827. Put plainly: Antiproliferative activity against human HCC827 cells harboring EGFR E746 to A750 deletion mutant at 10 uM after 72 hrs by MTT assay relative to control. Format: functional. In outline:
as §1

A short description of data set [3]: Solubility of the compound. The class given is physicochemical.
For data set [4], the system named is NCI-H1975. Put plainly: Antiproliferative activity against human NCI-H1975 cells harboring EGFR L858R/T790M double mutant after 72 hrs by MTT assay. The class given is functional, cell-based. The conditions noted are these: NCI-H1975, 72 h. In outline:
as §1

Data set [5] has as its system NCI-H1975. As to the kind of experiment: Antiproliferative activity against human NCI-H1975 cells harboring EGFR L858R/T790M double mutant at 10 uM after 72 hrs by MTT assay relative to control. The class given is functional. The method, boiled down:
as §1

For a further data set, the system named is A549. Put plainly: Cytotoxicity against human A549 cells harboring wild type EGFR assessed as reduction in cell viability after 72 hrs by MTT assay. The conditions noted are these: A549, 72 h. Format: cell-based. In outline: as §1
Data set [6] concerns the target Epidermal growth factor receptor (Homo sapiens, UniProt P00533). As to the kind of experiment: Inhibition of wild type EGFR (unknown origin) using Poly(Glu,Tyr) as substrate after 40 mins by Kinase-Glo luminescence assay. (Kinase-Glo reads ATP consumption through a luciferase reaction.)
Data set [7] deals with Epidermal growth factor receptor (Homo sapiens, UniProt P00533, L858R). As to the kind of experiment: Inhibition of EGFR L858R mutant (unknown origin) using Poly(Glu,Tyr) as substrate after 40 mins by Kinase-Glo luminescence assay.
Chain of Epidermal growth factor receptor (Homo sapiens, UniProt P00533, L858R) (P00533 25-1210 L858R limits assumed): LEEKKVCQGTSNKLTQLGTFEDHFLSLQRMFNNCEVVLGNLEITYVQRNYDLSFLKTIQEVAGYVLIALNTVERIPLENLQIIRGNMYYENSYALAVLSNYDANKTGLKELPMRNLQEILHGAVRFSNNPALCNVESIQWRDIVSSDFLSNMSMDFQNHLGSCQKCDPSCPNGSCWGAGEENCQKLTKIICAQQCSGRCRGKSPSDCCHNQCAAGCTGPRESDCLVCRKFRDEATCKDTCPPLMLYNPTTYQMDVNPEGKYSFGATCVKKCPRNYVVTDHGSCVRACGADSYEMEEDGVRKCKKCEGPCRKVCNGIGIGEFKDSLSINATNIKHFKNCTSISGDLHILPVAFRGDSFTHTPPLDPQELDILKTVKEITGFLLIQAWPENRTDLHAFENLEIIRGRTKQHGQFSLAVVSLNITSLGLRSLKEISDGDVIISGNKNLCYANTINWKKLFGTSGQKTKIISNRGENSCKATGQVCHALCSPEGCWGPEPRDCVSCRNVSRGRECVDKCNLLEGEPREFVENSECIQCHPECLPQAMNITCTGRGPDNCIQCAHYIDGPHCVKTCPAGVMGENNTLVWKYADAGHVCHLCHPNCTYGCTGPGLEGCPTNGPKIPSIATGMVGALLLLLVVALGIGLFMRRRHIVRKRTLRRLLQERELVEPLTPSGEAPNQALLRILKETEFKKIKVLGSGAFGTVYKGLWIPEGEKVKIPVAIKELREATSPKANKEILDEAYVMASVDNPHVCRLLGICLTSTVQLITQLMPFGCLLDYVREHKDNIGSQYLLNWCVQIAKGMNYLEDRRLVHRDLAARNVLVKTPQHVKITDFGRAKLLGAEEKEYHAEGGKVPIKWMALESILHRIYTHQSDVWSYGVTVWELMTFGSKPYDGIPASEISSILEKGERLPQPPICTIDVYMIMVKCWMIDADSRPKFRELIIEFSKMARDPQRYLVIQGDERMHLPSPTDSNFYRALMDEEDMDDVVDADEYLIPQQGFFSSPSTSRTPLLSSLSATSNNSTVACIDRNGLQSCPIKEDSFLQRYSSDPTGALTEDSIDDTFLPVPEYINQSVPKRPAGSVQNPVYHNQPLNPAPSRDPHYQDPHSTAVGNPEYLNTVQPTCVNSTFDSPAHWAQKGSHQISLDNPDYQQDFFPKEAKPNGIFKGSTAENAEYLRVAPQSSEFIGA
Data set [8] addresses Epidermal growth factor receptor (Homo sapiens, UniProt P00533, L858R/T790M). As to the kind of experiment: Inhibition of EGFR L858R/T790M double mutant (unknown origin) using Poly(Glu,Tyr) as substrate after 40 mins by Kinase-Glo luminescence assay.
Data set [9] addresses Epidermal growth factor receptor (Homo sapiens, UniProt P00533, C797S/L858R/T790M). Put plainly: Inhibition of EGFR L858R/T790M/C797S triple mutant (unknown origin) using Poly(Glu,Tyr) as substrate after 40 mins by Kinase-Glo luminescence assay.
The test system of data set [10] is Epidermal growth factor receptor (Homo sapiens), P00533 [L858R,T790M,C797S]. Put plainly: Inhibition of EGFR L858R/T790M/C797S triple mutant (unknown origin) at 500 nM using Poly(Glu,Tyr) as substrate after 40 mins by Kinase-Glo luminescence assay relative to control. In outline:
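The reaction ran 40 min at 30 °C in 40 mM Tris pH 7.4, 10 mM MgCl2, 0.1 mg/mL BSA, 1 mM DTT, 10 µM ATP, 25 ng kinase, and 0.2 mg/mL poly(Glu,Tyr); final DMSO was 1%. Remaining ATP was read by Kinase-Glo Plus luminescence. Inhibition was scored relative to no-compound and no-enzyme signals. At least two experiments were run.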

Data set [11] relates to HCC827. As to the kind of experiment: Induction of apoptosis in human HCC827 cells harboring EGFR E746 to A750 deletion mutant assessed as early apoptotic cells at 3 uM after 24 hrs by Annexin V-FITC/propidium iodide staining based flow cytometry (reference value: 1.34 to 1.67%). The class given is functional. A general note: Flow cytometry measures light scatter and fluorescence of single cells or particles in a stream.

The test system of data set [12] is HCC827. Put plainly: Induction of apoptosis in human HCC827 cells harboring EGFR E746 to A750 deletion mutant assessed as late apoptotic cells at 3 uM after 24 hrs by Annexin V-FITC/propidium iodide staining based flow cytometry (reference value: 23.66 to 27.14%). Format: functional.

Chain of Epidermal growth factor receptor (Homo sapiens, UniProt P00533) (P00533 whole entry): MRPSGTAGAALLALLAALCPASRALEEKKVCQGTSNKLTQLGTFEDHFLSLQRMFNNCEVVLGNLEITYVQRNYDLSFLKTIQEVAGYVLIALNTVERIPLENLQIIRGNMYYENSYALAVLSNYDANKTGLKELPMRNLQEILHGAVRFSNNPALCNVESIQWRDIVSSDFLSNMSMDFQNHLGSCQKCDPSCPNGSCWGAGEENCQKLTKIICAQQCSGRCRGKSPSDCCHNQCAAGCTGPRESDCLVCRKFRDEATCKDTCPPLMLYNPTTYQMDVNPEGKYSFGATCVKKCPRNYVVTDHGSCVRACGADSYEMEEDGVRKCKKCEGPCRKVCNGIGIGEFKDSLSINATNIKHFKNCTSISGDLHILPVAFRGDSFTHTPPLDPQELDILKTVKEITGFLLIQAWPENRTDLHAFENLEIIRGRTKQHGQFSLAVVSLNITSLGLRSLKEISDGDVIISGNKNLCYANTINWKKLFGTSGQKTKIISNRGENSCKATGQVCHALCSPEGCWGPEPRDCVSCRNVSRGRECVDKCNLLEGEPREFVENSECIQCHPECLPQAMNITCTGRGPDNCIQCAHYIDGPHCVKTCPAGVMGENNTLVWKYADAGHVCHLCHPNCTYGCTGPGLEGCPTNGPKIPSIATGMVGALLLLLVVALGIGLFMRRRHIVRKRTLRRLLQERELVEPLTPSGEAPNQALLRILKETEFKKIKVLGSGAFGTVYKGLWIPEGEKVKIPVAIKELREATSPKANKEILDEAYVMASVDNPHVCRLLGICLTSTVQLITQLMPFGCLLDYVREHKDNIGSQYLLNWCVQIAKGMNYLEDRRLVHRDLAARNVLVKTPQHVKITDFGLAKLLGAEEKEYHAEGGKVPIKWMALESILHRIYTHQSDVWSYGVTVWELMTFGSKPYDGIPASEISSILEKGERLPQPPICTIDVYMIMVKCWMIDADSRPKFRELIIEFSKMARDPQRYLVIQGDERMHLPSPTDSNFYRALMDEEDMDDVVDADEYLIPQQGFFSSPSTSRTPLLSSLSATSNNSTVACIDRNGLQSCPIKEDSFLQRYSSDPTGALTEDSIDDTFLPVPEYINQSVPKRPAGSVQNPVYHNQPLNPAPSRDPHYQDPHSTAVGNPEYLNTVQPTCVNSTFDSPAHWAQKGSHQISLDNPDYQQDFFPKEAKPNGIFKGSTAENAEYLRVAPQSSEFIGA
Chain of Epidermal growth factor receptor (Homo sapiens), P00533 [L858R,T790M,C797S] (P00533 whole entry T790M/C797S/L858R): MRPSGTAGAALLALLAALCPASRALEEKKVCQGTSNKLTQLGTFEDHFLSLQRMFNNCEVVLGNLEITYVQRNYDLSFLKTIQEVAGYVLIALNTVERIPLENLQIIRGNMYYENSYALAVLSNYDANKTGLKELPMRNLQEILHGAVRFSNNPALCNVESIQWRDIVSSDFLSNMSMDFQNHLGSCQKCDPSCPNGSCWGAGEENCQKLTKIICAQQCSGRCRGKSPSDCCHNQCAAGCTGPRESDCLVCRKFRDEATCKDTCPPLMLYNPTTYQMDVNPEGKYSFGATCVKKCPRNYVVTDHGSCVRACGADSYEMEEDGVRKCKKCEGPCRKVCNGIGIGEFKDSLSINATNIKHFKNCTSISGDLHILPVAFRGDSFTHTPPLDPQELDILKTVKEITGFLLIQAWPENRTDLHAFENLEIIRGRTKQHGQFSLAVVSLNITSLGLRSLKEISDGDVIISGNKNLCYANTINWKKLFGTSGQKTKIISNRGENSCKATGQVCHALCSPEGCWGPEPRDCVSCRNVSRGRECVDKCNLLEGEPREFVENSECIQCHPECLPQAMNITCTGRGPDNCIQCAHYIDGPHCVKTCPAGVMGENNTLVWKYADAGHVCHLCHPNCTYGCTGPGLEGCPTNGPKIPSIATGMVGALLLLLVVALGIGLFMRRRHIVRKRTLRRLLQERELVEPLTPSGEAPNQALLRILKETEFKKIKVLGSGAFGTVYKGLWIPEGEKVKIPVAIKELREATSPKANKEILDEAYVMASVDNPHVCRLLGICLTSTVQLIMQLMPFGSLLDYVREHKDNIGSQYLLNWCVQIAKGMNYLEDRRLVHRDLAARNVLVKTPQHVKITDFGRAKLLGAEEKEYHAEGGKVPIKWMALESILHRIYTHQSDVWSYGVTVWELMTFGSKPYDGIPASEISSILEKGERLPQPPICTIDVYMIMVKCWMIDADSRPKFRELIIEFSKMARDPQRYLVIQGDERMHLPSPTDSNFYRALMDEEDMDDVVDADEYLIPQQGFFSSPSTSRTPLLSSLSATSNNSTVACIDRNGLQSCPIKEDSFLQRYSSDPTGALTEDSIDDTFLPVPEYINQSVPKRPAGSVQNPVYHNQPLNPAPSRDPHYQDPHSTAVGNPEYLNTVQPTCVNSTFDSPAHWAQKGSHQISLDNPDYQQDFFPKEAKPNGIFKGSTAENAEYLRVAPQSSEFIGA
Chain of Epidermal growth factor receptor (Homo sapiens, UniProt P00533, C797S/L858R/T790M) (P00533 25-1210 T790M/C797S/L858R limits assumed): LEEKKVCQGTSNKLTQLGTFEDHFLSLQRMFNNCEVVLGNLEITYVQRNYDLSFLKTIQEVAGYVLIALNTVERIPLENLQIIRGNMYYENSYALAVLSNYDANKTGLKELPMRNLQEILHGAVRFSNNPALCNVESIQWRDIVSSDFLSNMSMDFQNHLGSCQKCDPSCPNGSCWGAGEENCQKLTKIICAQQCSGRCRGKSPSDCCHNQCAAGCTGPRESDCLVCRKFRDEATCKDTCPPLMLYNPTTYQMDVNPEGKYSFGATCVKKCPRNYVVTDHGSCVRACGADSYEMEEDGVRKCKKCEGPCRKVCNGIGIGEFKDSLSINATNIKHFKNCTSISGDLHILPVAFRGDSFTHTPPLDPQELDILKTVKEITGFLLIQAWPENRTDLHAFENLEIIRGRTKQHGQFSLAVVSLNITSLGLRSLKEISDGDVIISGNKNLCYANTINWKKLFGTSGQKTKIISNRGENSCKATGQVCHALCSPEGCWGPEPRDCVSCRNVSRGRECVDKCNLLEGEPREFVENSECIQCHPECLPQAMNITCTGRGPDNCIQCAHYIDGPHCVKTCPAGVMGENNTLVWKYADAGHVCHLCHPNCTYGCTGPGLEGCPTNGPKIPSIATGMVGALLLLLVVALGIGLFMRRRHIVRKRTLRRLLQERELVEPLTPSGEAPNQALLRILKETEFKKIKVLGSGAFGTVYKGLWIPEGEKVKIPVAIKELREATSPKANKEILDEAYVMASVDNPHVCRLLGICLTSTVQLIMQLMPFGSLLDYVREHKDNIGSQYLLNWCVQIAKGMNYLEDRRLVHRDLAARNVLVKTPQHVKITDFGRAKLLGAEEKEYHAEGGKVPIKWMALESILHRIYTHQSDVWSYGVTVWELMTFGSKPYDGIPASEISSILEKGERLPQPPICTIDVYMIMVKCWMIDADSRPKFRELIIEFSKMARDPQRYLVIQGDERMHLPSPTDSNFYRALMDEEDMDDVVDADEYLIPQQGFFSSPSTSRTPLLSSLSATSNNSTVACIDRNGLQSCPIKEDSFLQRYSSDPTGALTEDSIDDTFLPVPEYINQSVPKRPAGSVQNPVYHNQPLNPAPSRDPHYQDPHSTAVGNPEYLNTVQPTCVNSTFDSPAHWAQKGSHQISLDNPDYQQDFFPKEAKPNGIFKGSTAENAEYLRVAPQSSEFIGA

As for `C=CC(=O)N[C@@H]1CCN(c2ncnc3cnc(Nc4ccc(OCCOC)cc4OC)cc23)C1`, the IC50 in the data set with HCC827 [1] is greater than 10000 nM. Besides, the Activity in the data set on HCC827 [2] is recorded as less than 50%.
In the data set with HCC827 [1], `C=CC(=O)N[C@@H]1CCN(c2ncnc3cnc(Nc4ccc(N5CCN(C)CC5)cc4OC)cc23)C1` had an IC50 greater than 10000 nM. For the same compound, the Activity in the data set on HCC827 [2] was less than 50%.
Regarding `C=CC(=O)Nc1cccc(Nc2cc3c(N4CCCC4)nc(OCC4CCOCC4)nc3cn2)n1`, in the data set on HCC827 [1], the midpoint of inhibition, the IC50, lay at 8700 nM. Besides, the solubility result in data set [3] is recorded as “Insoluble”.
For `C=CC(=O)N[C@@H]1CCN(c2ncnc3cnc(Nc4ccc(N5CCN(C)CC5)cn4)cc23)C1`, the IC50 in the data set with HCC827 [1] is 3520 nM; with NCI-H1975 [4] it was greater than 10000 nM. Besides, in the data set on NCI-H1975 [5], the Activity was less than 50%.
As to `C=CC(=O)Nc1cccc(Nc2cc3c(N4CCCC4)nc(OC4CCOCC4)nc3cn2)n1`, in the data set with HCC827 [1], the IC50 stood at 2740 nM. The solubility entry in data set [3] is recorded as “Insoluble”.
As to `C=CC(=O)N1CC[C@H](Nc2nc(Nc3ccccc3)nc3cnc(Nc4ccc(N5CCN(C)CC5)cn4)cc23)C1`, the IC50 in the data set with HCC827 [1] was 270 nM; with NCI-H1975 [4] it was 860 nM; in the data set with A549, 1670 nM; in data set [6], 9.9 nM; in [7], 10.8 nM; in [8], 238 nM. In data set [9], this compound yielded an IC50 greater than 500 nM. The solubility result in [3] is listed as “Soluble”. The compound further gave an inhibition in data set [10] of less than 50%.
For `C=CC(=O)N1CC[C@@H](Nc2nc(Nc3ccccc3)nc3cnc(Nc4ccc(N5CCN(C)CC5)cn4)cc23)C1`, the IC50 is 170 nM with HCC827 [1]; 440 nM with NCI-H1975 [4]; 650 nM with A549; 3.3 nM in data set [6]; 4.6 nM in [7]; 106 nM in [8]. This compound also had an IC50 in data set [9] greater than 500 nM. Moreover, in [3], the solubility result is reported as “Soluble”. The compound also gave an inhibition in [10] of less than 50%.
`C=CC(=O)N[C@H]1CCN(c2nc(Nc3ccccc3)nc3cnc(Nc4ccc(N5CCN(C)CC5)cn4)cc23)C1`: the IC50 in the data set with HCC827 [1] worked out at 69 nM; in the data set on NCI-H1975 [4], 850 nM; in the data set on A549 it was 640 nM; in [6], 1.5 nM; in data set [7] it was 3.2 nM; in data set [8] it was 26.5 nM. In data set [9], the midpoint of inhibition, the IC50, lay at 285 nM. Further, the solubility result in data set [3] is “Soluble”.
Regarding `C=CC(=O)N[C@@H]1CCN(c2nc(Nc3ccccc3)nc3cnc(Nc4ccc(N5CCN(C)CC5)cn4)cc23)C1`, the half-maximal inhibitory concentration (IC50) turned out to be 20 nM with HCC827 [1]; 1440 nM with NCI-H1975 [4]; 1190 nM in the data set with A549; 2.7 nM in data set [6]; 4.7 nM in data set [7]; 36.6 nM in [8]. In addition, the solubility result in data set [3] is recorded as “Soluble”.
For `C=CC(=O)Nc1cccc(Nc2cc3c(N4CCCC4)nc(Nc4cccc(F)c4)nc3cn2)n1`, the IC50 with HCC827 [1] was greater than 10000 nM. Also, the Activity in the data set on HCC827 [2] is less than 50%. The solubility result in data set [3] is “Insoluble”.
Turning to `C=CC(=O)N[C@H]1CCCN(c2nc(Nc3ccccc3)nc3cnc(Nc4ccc(N5CCN(C)CC5)cn4)cc23)C1`, the IC50 with HCC827 [1] was found to be 73 nM; in the data set with NCI-H1975 [4], 1400 nM; in the data set on A549 it was 810 nM; in data set [6] it was 12 nM; in [7], 14.2 nM; in data set [8], 361 nM. Moreover, the IC50 in data set [9] is greater than 500 nM. Moreover, the solubility entry in [3] is on record as “Soluble”. In addition, the inhibition in data set [10] is less than 50%.
On to `C=CC(=O)Nc1cc(Nc2nccc(-c3cn(C)c4ccccc34)n2)c(OC)cc1N(C)CCN(C)C` [OSIMERTINIB], for which the IC50 came out at 27 nM in the data set on HCC827 [1], […] in the data set on NCI-H1975 [4] and 530 nM with A549. For the same compound, the figures for the Activity with HCC827 [11] and in the data set with HCC827 [12] were 8.28% and 68.1%, respectively.
`C=CC(=O)N[C@@H]1CCN(c2ncnc3cnc(Nc4ccc(OCCN(C)C)cc4OC)cc23)C1` gave an IC50 in the data set on HCC827 [1] greater than 10000 nM. In the data set on HCC827 [2], this compound had an Activity of less than 50%.
For `C=CC(=O)Nc1cccc(Nc2cc3c(N4CCCC4)nc(Nc4ccccc4)nc3cn2)n1`, the concentration for half-maximal inhibition (IC50) with HCC827 [1] was greater than 10000 nM. The compound also showed an Activity in the data set with HCC827 [2] of less than 50%. For the same compound, the solubility result in data set [3] is recorded as “Insoluble”.
As for `C=CC(=O)Nc1cccc(Nc2cc3c(N4CCCC4)nc(OCC4CCCCC4)nc3cn2)n1`, in the data set on HCC827 [1], the IC50 is greater than 10000 nM. In addition, the solubility entry in data set [3] was “Insoluble”.
On the same counts, the results for `C=CC(=O)Nc1cccc(Nc2cc3c(N4CCCC4)nc(OCc4ccccc4)nc3cn2)n1` are greater than 10000 nM and “Insoluble”.
As to `C=CC(=O)N[C@@H]1CCCN(c2nc(Nc3ccccc3)nc3cnc(Nc4ccc(N5CCN(C)CC5)cn4)cc23)C1`, the IC50 with HCC827 [1] is 54 nM; in the data set with NCI-H1975 [4], 1750 nM; in the data set on A549, 810 nM; in data set [6], 5.4 nM; in data set [7], 6.5 nM; in [8] it was 164 nM. For the same compound, the IC50 in data set [9] is greater than 500 nM. Moreover, in [3], the solubility entry is given as “Soluble”. In addition, the inhibition in data set [10] was less than 50%.
Regarding `C=CC(=O)Nc1cccc(Nc2cc3c(N4CCCC4)nc(OCc4ccc(F)cc4)nc3cn2)n1`, the IC50 in the data set on HCC827 [1] was greater than 10000 nM. For the same compound, the solubility result in data set [3] is listed as “Insoluble”.
